# Shown are actives, neighbours in structure and some others; about 3.5% of the full set was active somewhere.
# Pf gamet viab = late stage P. falciparum gametocyte viability inhibitors, primary screen, ATP luminescence, HTS; P. falciparum stage V gametocytes, 24 h; inhibition, % at 10.9 µM; actives 0.065% (n = 150,000); AID 743093, 2013;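 active means inhibition above the mean plus 3 SD of compounds within the control limits, set per campaign, cut at about 38% in these data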;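 further: 0% = DMSO wells and 100% = medium only without gametocytes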
# APP 5'UTR act = activators of APP 5'UTR luciferase reporter, primary screen, SH-SY5Y cells | SH-SY5Y APP 5'UTR luciferase reporter, luminescence; zero percent = DMSO vehicle wells | activation, % at 2 µM | actives 1% (n = 190,000) | AID 1276, 2008;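 active means activation above a set limit, based on mean plus 3 SD of controls, cut at about 140% in these data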
# FLuc stim CS = FLuc activators, initial screening, artefact control for FLuc-dependent activation tests, biochemical, ATPlite luminescence; Luciferin 4-monooxygenase (Photinus pyralis), P08659; ATPlite luciferase biochemical, 10 min; 0 = ATP-free wells, 1 = DMSO control; activation factor at 10 µM; 200,000 tested, under 10 active;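 active means luciferase activation factor, scaled between plate controls, of at least 2 with compound at 10 µM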
# Target sequence (P08659 whole entry, looked up): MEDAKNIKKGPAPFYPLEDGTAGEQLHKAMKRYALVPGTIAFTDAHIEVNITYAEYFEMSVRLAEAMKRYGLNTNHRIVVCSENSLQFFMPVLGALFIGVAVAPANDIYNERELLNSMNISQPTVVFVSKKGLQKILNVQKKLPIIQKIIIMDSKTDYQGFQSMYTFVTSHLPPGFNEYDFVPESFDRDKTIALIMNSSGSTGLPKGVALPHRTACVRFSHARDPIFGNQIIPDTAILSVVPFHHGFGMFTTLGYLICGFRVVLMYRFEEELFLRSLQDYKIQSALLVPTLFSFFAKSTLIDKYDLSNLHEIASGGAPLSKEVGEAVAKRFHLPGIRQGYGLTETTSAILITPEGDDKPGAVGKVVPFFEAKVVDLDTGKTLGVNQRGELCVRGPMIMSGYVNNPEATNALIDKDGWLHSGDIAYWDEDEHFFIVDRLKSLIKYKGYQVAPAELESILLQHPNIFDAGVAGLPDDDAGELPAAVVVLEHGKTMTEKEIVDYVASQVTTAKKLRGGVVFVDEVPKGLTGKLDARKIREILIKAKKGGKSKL
#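 Material: Luciferase/luciferin reagent mix | Doses: Test compounds dosed from 2 mM stocks in 100% DMSO | Timing: 10 min incubation after luciferase reagent addition, room temperature | Measured by: Luminescence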
# FLuc inh counter = firefly luciferase enzyme inhibitors, primary screen, artefact control for luciferase-based inhibitor screens, biochemical, luminescence, ATPLite; 10 min; inhibition, % at 10 µM; actives 1.5% (n = 200,000); Luciferin 4-monooxygenase (Photinus pyralis), P08659;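 active means inhibition above about 50% when tested at 10 µM, limit read from the data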
# STAT1 act = STAT1 signaling activators, primary screen, cell-based, HTS, luciferase reporter. NIH 3T3 STAT1-luciferase reporter, IFN-gamma, luminescence; 100% = IFN-gamma alone, no compound. actives 2.6% (n = 200,000). activation (% of control), % at 5.5 µM;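 active means activation above the screen-wide mean activation plus 3 SD, cut at about 130% in these data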;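 further: raw ratio to IFN-gamma control signal so 100% means no change and 0% no light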
# NF-kB neuron act = activators of NF-kB expression in neurons, primary screen, cell-based, HTS; fold change at 12.5 µM; human neuronal cells, NF-kB reporter expression; hits give high values; actives 1.6% (n = 190,000); in the data active means fold change above about 3.3
# The depositor's hits bear a star; · = not tested or not shown.
SMILES,Pf gamet viab,APP 5'UTR act,FLuc stim CS,FLuc inh counter,STAT1 act,NF-kB neuron act
CCOC(=O)c1sc2nc3n(c(=O)c2c1C)CCCCC3,·,-2,1,-4,133*,2.5
Cc1ccc(C(=O)N/N=C/c2ccc3c(c2)OCO3)o1,·,35,0.3,69*,138*,2
Cc1ccc(S(=O)(=O)N2CCC(NC(=O)OC(C)C)CC2)cc1,14,32,1.1,-9,93,0.88
CC(C)CCNC(=O)CCCC1=NS(=O)(=O)c2ccccc2N1,-16,32,1,1,99,1.2
COc1ccc(/C=C2\CCc3ccccc3C2=O)cc1OC,·,62,0.9,14,94,3.6*
Cc1cc(NC(=O)c2ccc(-c3ccc(F)c(Cl)c3)o2)no1,-25,34,1,-1,122,1.3
COc1ccc2nc(NC(=O)CNS(=O)(=O)c3cccs3)sc2c1,·,0,1,0,107,1.4
COc1ccccc1/C=N/NC(=O)c1cccc2ccccc12,7,·,·,·,·,·
CCCC(=O)NC(c1ccccc1OC)c1ccc2cccnc2c1O (stereo unspecified),·,-75,1,-5,93,4.7*
Cc1ccc(-n2cnc3cc(NCc4cccs4)ccc32)cc1,-4,21,0.9,9,120,1.4
CCOc1ccc(/C=N/n2c(SC)nnc2-c2ccccc2)cc1OCC,·,12,1.1,-5,107,5.5*
Cc1nc2ccccn2c1C(=O)NCc1ccc2c(c1)OCO2,·,-6,1.1,-10,82,0.78
Cc1ccc(N(CC(=O)N/N=C/c2ccco2)S(=O)(=O)c2ccccc2)cc1,·,5,1.1,-6,95,1.2
NC(=O)CSc1nc(-c2ccccc2)nc2c1CCCC2,14,2,1,-2,104,1.7
c1ccc(C2Oc3ccccc3C3CC(c4cccs4)=NN32)cc1 (stereo unspecified),7,1,1,3,104,1.8
Cc1cccc(NC(=O)c2ccc3ccccc3n2)c1C,-23,211*,0.6,42,134*,9.1*
Cc1csc(SCC(=O)NC(=O)NC2CCCC2)n1,-4,-17,1,-4,102,0.96
Cc1ccc(C2=N/C(=C\N3CCCCC3)C(=O)O2)cc1,-40,100,0.8,22,142*,3.3
CCSc1ccc(-c2cccc([N+](=O)[O-])c2)nn1,19,28,0.9,10,137*,1.1
CC(C)[C@H]1COCCS(=O)(=O)N1Cc1cccc(Cl)c1,-23,·,·,·,·,·
CCCCn1c(=O)[nH]c(=O)c2c1nc(-c1cc3c(cc1Br)OCO3)n2C,5,21,1.1,-6,101,1.1
O=C(N/N=C/C(Cl)=C/c1ccccc1)c1cnccn1,-13,8,0.4,56*,121,1.3
Cc1ccc(C(=O)N/N=C\C=C\c2ccccc2[N+](=O)[O-])cn1,9,-22,1,1,92,1.2
CSc1ccccc1-c1nnc(-c2ccccc2)o1,11,140*,0.4,64*,144*,5.5*
O=C(CCCc1nc(-c2ccccc2)no1)NCc1cccnc1,-43,5,1,-4,95,0.94
SMILES,Pf gamet viab,APP 5'UTR act,FLuc stim CS,FLuc inh counter,STAT1 act,NF-kB neuron act
Cc1cccc(OCC(=O)Oc2ccc(Cl)cc2)c1,-8,·,·,·,·,·
Nc1c(C(=O)NCc2ccc3c(c2)OCO3)nnn1-c1ccc(OC(F)(F)F)cc1,-19,5,1,4,96,1.4
CSc1ccccc1C(=O)Nc1ccc2c(c1)OCCO2,-29,12,0.9,6,104,1.4
COc1cccc2c1OCC(C(=O)OCc1cccnc1)=C2,3,16,1,-3,100,0.91
Nc1nonc1-c1nc2ccccc2n1Cc1ccc(F)cc1Cl,·,8,1,-1,135*,0.95
COc1cc(/C=C/C(=O)c2ccc(O)cc2)ccc1OCC#N,14,-15,0.9,11,93,3.7*
CCS(=O)(=O)N1Cc2ccccc2CC1C(=O)Nc1nccs1 (stereo unspecified),·,81,0.9,11,133*,1.7
O=C(Nc1ccc(SC(F)F)cc1)C1=COCCO1,-9,201*,0.6,41,133*,5.2*
CCn1c(C)nc2cc(C(=O)OC)ccc21,-33,2,1,0,110,1.3
Cc1ccc(C(=O)/C=C\Nc2ccc(C)c(C)c2)cc1,11,170*,0.7,29,136*,2.4
Cc1nc(NC(=O)c2ccccc2[N+](=O)[O-])sc1C(=O)N(C)C,·,-11,1,-4,98,1.4
COc1ccc(NC(=S)Nc2ccccn2)c(OC)c1,·,60,0.8,17,136*,2
CCCC(c1nnnn1CCc1ccccc1)N1CCN(C(=O)c2ccco2)CC1 (stereo unspecified),·,9,1,-4,102,1.1
C=CCn1c(C)cc(C2=NNC(=NCc3ccccc3)SC2)c1C,-8,139*,0.7,32,112,2.8
COCc1cc(CN2CCCC2)c(O)c2ncccc12,·,-20,1,-2,92,0.67
CN(C)c1ccc(NC(=O)CCCc2ccccc2)cc1,·,150*,0.8,19,138*,5.4*
CCOC(=O)N1CCC(NC(=O)c2cc(S(=O)(=O)N(CC)CC)ccc2F)CC1,·,-15,1,-3,98,1.4
Fc1ccc2nc(N3CCOCC3)sc2c1,-15,27,0.9,7,138*,1.7
C=CCOC(=O)c1sc(NC(=O)c2ccco2)nc1C,·,37,0.4,58*,106,2.2
CC(C)C(=O)Nc1ccc(NC(=O)c2ccccn2)cn1,12,101,0.3,67*,92,1.9
COc1ccc(C(=O)Oc2ccc(/C=N/O)cc2)cc1,40*,25,0.7,29,108,1.4
Cc1cccc(NC(=S)NCC(c2cccnc2)N(C)C)c1C (stereo unspecified),·,-9,1,1,103,1.2
OCCN1CCN(c2nc(-c3ccccc3)nc3c2oc2ccccc23)CC1,·,-10,1,-3,102,0.41
COc1ccc(/C=N/N2C(=O)C3C4C=CC(CC4)C3C2=O)c(OC)c1 (stereo unspecified),14,15,1,4,115,1.2
CCC(=O)Nc1cccc(C(=O)/C=C/c2ccccc2)c1,·,24,0.9,6,108,8.8*
Clc1nc(-c2ccccn2)nc2scc(-c3ccccc3)c12,-13,113,0,97*,127,3.3*
O=C(Oc1c(CN2CCOCC2)cc(Cl)c2cccnc12)c1ccc(F)cc1,7,-37,1.1,-5,98,7.6*
